Drawing on ChEMBL document CHEMBL4813988, “Design and synthesis of N-(3-sulfamoylphenyl)amides as Trypanosoma brucei leucyl-tRNA synthetase inhibitors” (Eur J Med Chem, 2021), this text covers IC50 and Ratio IC50 for 40 molecules.

Broadly, the IC50 is the concentration that inhibits the measured activity by half.

The structures appear in SMILES notation.

Test system in one test: not listed separately
Kind of test: Inhibition of Trypanosoma brucei LeuRS expressed in Escherichia coli BL21 (DE3)-RIPL cells preincubated for 20 mins in presence of [14C]leucine followed by incubation with ATP for 15 mins by liquid scintillation counting method.
Details: not given
With `CC(C)C[C@H](N)C(=O)NS(=O)(=O)c1cccc(NC(=O)c2ccc(OC(C)C)cc2)c1`, the IC50 was found to be 3.9 µM. The same measure, in the same setting: the figure for `CC(C)C[C@H](N)C(=O)NS(=O)(=O)c1cccc(NC(=O)c2ccc(-c3ccccc3)cc2)c1` is 5.8 µM; for `Cc1ccc(C(=O)Nc2cccc(S(=O)(=O)NC(=O)[C@@H](N)CC(C)C)c2)cc1` it is 14 µM. On the same count and under the same terms, the same measure for `CC(C)C[C@H](N)C(=O)NS(=O)(=O)c1cccc(NC(=O)c2ccc(Br)cc2)c1`: 5.2 µM; for `COc1cccc(C(=O)Nc2cccc(S(=O)(=O)NC(=O)[C@@H](N)CC(C)C)c2)c1`: 2.4 µM; for `Cc1cccc(C(=O)Nc2ccc(S(=O)(=O)NC(=O)[C@@H](N)CC(C)C)cc2)c1`: 59.7 µM. On the same count and under the same terms, the same measure for `COc1cc(C(=O)Nc2cccc(S(=O)(=O)NC(=O)[C@@H](N)CC(C)C)c2)cc(OC)c1OC`: 1.48 µM. For the molecule `COc1ccc(C(=O)Nc2cccc(S(=O)(=O)NC(=O)[C@@H](N)CC(C)C)c2)cc1OC`, the IC50 is 0.66 µM. Same read-out and setting: the figure for `CC(C)C[C@H](N)C(=O)NS(=O)(=O)c1cccc(NC(=O)c2ccc(F)cc2)c1` is 6.4 µM.

For `CC(C)C[C@H](N)C(=O)NS(=O)(=O)c1cccc(NC(=O)OCc2ccccc2)c1`, the IC50 was determined as 4 µM. Same read-out and setting: the figure for `CCCCOc1ccc(C(=O)Nc2cccc(S(=O)(=O)NC(=O)[C@@H](N)CC(C)C)c2)cc1` is 0.8 µM; for `CC(C)C[C@H](N)C(=O)NS(=O)(=O)c1cccc(NC(=O)c2ccc(Cl)cc2)c1` it is 4.9 µM. Still for that read-out and setting: the same measure for `COc1cccc(-c2cccc(C(=O)Nc3cccc(S(=O)(=O)NC(=O)[C@@H](N)CC(C)C)c3)c2)c1`: 3.6 µM; for `CC(C)C[C@H](N)C(=O)Nc1ccc(S(=O)(=O)NC(=O)[C@@H](N)CC(C)C)cc1`: 107 µM; for `CC(C)C[C@H](N)C(=O)NS(=O)(=O)c1ccc(NC(=O)c2cccc([N+](=O)[O-])c2)cc1`: > 1000 µM. As for `CC(C)C[C@H](N)C(=O)NS(=O)(=O)c1cccc(NC(=O)c2ccc([N+](=O)[O-])cc2)c1`, the concentration for half-maximal inhibition (IC50) was found to be 14.7 µM. On the same count and under the same terms, the figure for `CC(C)C[C@H](N)C(=O)NS(=O)(=O)c1cccc(NC(=O)c2ccccc2[N+](=O)[O-])c1` is 11.5 µM; for `Cc1cccc(C(=O)Nc2cccc(S(=O)(=O)NC(=O)[C@@H](N)CC(C)C)c2)c1` it is 9.5 µM; for `CC(C)C[C@H](N)C(=O)NS(=O)(=O)c1ccc(NC(=O)c2ccc(Cl)cc2)cc1` it is 116 µM. On the same count and under the same terms, the same measure for `CC(C)C[C@H](N)C(=O)NS(=O)(=O)c1ccc(NC(=O)c2ccc(Br)cc2)cc1`: 31.2 µM; for `CC(C)C[C@H](N)C(=O)NS(=O)(=O)c1cccc(NC(=O)c2cccc(Oc3ccccc3)c2)c1`: 8.6 µM. On the same count and under the same terms, the figure for `Cc1ccccc1C(=O)Nc1cccc(S(=O)(=O)NC(=O)[C@@H](N)CC(C)C)c1` is 14.3 µM; for `CCOc1ccc(C(=O)Nc2cccc(S(=O)(=O)NC(=O)[C@@H](N)CC(C)C)c2)cc1` it is 0.5 µM. Consider `CC(C)C[C@H](N)C(=O)NS(=O)(=O)c1ccc(NC(=O)c2ccc([N+](=O)[O-])cc2)cc1`, for which the IC50 came to 32.7 µM. The same measure, in the same setting: the same measure for `Cc1ccc(C(=O)Nc2ccc(S(=O)(=O)NC(=O)[C@@H](N)CC(C)C)cc2)cc1`: 39.1 µM.

Turning to `CC(C)C[C@H](N)C(=O)NS(=O)(=O)c1cccc(NC(=O)c2ccc(Oc3ccccc3)cc2)c1`, the IC50 amounted to 1.3 µM. The same measure, in the same setting: the figure for `NS(=O)(=O)c1ccc(NC(=S)NC(=O)COc2ccc(Br)cc2Cl)cc1` is 174 µM; for `COc1ccc(C(=O)Nc2cccc(S(=O)(=O)NC(=O)[C@@H](N)CC(C)C)c2)cc1` it is 0.24 µM. For `CC(C)C[C@H](N)C(=O)NS(=O)(=O)c1cccc(NC(=O)c2ccc(O)cc2)c1`, the IC50 stood at 0.3 µM. The same measure, in the same setting: the figure for `COc1ccc(-c2cccc(C(=O)Nc3cccc(S(=O)(=O)NC(=O)[C@@H](N)CC(C)C)c3)c2)cc1` is 1.8 µM; for `CC(C)C[C@H](N)C(=O)NS(=O)(=O)c1cccc(NC(=O)c2cccc([N+](=O)[O-])c2)c1` it is 8.6 µM.

`CC(C)C[C@H](N)C(=O)NS(=O)(=O)c1ccc(NC(=O)c2ccccc2)cc1`: the IC50 was 96 µM. On the same count and under the same terms, the figure for `CC(C)C[C@H](N)C(=O)NS(=O)(=O)c1ccc(NC(=O)c2cccc(Cl)c2)cc1` is 42.8 µM; for `CC(C)C[C@H](N)C(=O)NS(=O)(=O)c1cccc(NC(=O)c2cccc(-c3ccccc3)c2)c1` it is 3.6 µM; for `CC(C)C[C@H](N)C(=O)NS(=O)(=O)c1cccc(NC(=O)c2ccc(OCc3ccccc3)cc2)c1` it is 0.25 µM. On the same count and under the same terms, the same measure for `CC(C)C[C@H](N)C(=O)NS(=O)(=O)c1cccc(NC(=O)c2cccs2)c1`: 6.2 µM; for `CC(C)C[C@H](N)C(=O)NS(=O)(=O)c1cccc(NC(=O)c2ccco2)c1`: 3.7 µM. The same measure, in the same setting: the figure for `CC(C)C[C@H](N)C(=O)NS(=O)(=O)c1cccc(NC(=O)c2ccccc2)c1` is 9.4 µM.

The test system of another test is Trypanosoma brucei. Put plainly: Potency index, ratio of IC50 of ZCL539 to IC50 of compound for inhibition of Trypanosoma brucei LeuRS expressed in Escherichia coli BL21 (DE3)-RIPL cells preincubated for 20 mins in presence of [14C]leucine followed by incubation with ATP for 15 mins by liquid scintillation counting method. The settings on record: time 35.0 min.
Consider `COc1ccc(C(=O)Nc2cccc(S(=O)(=O)NC(=O)[C@@H](N)CC(C)C)c2)cc1`, for which the Ratio IC50 was > 700. Same read-out and setting: the same measure for `CC(C)C[C@H](N)C(=O)NS(=O)(=O)c1cccc(NC(=O)c2ccc(OCc3ccccc3)cc2)c1`: 700.

Another test concerns Trypanosoma brucei brucei. Put plainly: Antitrypanosomal activity against bloodstream form of Trypanosoma brucei brucei 221 assessed as parasite growth inhibition incubated for 72 hrs by resazurin staining based assay. Format: functional, organism-based. The settings on record: Trypanosoma brucei, 221, 72 h. In short, it runs like this:
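Trypanosomes kept in log phase in complete HMI-11 by subculture every 2-3 days, counted by hemocytometer, plated at final 1.0 × 10⁵/mL with serially DMSO-diluted compound (final 0.4% DMSO), triplicate wells. 72 h at 37 °C, 5% CO₂; resazurin added, further 5 h. Fluorescence ex 544/em 590 nm; triplicates averaged, IC₅₀ from sigmoidal dose-response fit.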
(In general: The colour change of resazurin is a common sign of viable cells or microbes.)
With `N=C(N)c1ccc(OCCCCCOc2ccc(C(=N)N)cc2)cc1` [PENTAMIDINE], the IC50 was determined as 9 ng/mL. For the molecule `Cc1ccc(C(=O)Nc2ccc(S(=O)(=O)O)c3cc(S(=O)(=O)O)cc(S(=O)(=O)O)c23)cc1NC(=O)c1cccc(NC(=O)Nc2cccc(C(=O)Nc3cc(C(=O)Nc4ccc(S(=O)(=O)O)c5cc(S(=O)(=O)O)cc(S(=O)(=O)O)c45)ccc3C)c2)c1` [SURAMIN], the IC50 turned out to be 7 ng/mL. The same measure, in the same setting: the figure for `CC(C)C[C@H](N)C(=O)NS(=O)(=O)c1cccc(NC(=O)c2ccc(OCc3ccccc3)cc2)c1` is 69.8 µM.
